Experimental data collected from several papers.
Each line is one published result; the experiments were not run side by side.
Target: Cytoplasmic tyrosine-protein kinase BMX (BMX, Homo sapiens, UniProt P51813)
Sequence (P51813 1-675, as in one of the studies): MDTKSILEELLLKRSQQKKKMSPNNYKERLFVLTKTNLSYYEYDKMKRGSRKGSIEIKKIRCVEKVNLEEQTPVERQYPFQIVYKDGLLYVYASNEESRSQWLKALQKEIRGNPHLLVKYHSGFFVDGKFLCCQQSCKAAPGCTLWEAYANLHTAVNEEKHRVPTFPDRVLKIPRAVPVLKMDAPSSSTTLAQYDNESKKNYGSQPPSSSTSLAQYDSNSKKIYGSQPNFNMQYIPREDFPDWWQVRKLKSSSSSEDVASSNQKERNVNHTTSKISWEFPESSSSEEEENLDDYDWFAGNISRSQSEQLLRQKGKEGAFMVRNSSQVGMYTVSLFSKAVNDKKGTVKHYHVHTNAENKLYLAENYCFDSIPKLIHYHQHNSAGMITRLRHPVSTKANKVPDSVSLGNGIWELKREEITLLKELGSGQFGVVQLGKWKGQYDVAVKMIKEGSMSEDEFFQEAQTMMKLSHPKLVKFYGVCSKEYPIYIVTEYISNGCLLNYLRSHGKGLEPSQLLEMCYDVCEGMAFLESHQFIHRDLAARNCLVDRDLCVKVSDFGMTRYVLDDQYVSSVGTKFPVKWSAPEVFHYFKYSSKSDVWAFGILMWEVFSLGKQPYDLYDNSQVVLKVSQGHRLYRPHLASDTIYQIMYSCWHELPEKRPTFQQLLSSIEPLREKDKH

Cn1c2c(c3ccccc31)C(C#N)C(C)(C)NC2=O (centres unmarked)  ΔTm (thermal stability, DSF; 10 µM): -0.4 °C
O=C1c2ccccc2-c2n[nH]c3cccc1c23  activity vs control (enzyme activity, inhibitor; 0.5 µM): 90.8%
CC/C(=N\NC(=O)NCc1cccc(O)c1)c1ccc(O)c(C)c1O  inhibition (enzyme activity, inhibitor; 0.1 µM): 3%
Fc1ccc(-c2nc3n(c2-c2ccncc2)CCS3)cc1  remaining activity (enzyme activity, inhibitor; 0.5 µM): 104%
Cc1nccc(COC(=O)N2C[C@@H]3[C@@H](CNC(=O)c4ccc5[nH]nnc5c4)[C@@H]3C2)n1  remaining binding (cell-free assay, competition with immobilised ligand; 1 µM): 88%
CNc1cccc2cc(C(=O)Nc3ccc(C(=O)O)cc3)c(=O)[nH]c12  inhibition (enzyme activity, inhibitor; 10 µM): 9.1%
Cc1ccc(Nc2nccc(N(C)c3ccc4c(C)n(C)nc4c3)n2)cc1S(N)(=O)=O  inhibition (enzyme activity, inhibitor; 10 µM): 70%
N#CCCc1ccc2c(c1)-c1[nH]c3ccc([N+](=O)[O-])cc3c1CC(=O)N2  remaining signal (cell-free assay; 0.5 µM): 99.5%
Nc1c(C(=O)NCc2ccc(C(=O)NCCCC3CCCCC3)cc2)cnn1-c1ccccc1  remaining binding (cell-free assay, competition with immobilised ligand; 0.1 µM): 100%
CNc1cc2c(Nc3cccc(Br)c3)ncnc2cn1  remaining activity (enzyme activity, inhibitor; 0.5 µM): 93.9%
O=C(Nc1cnn(-c2csc(C(=O)NC3COC3)c2)c1)Nc1ccccc1Cl  remaining activity (enzyme activity, inhibitor; 5 µM): 106%
CNC(=O)c1cc(Oc2ccc(NC(=O)Nc3ccc(Cl)c(C(F)(F)F)c3)cc2)ccn1  inhibition (enzyme activity, inhibitor; 10 µM): 9%
FC(F)(F)c1ccc2c(c1)nc(-c1cccnc1)n2C1CC1  remaining binding (cell-free assay, competition with immobilised ligand; 1 µM): 100%
Cc1ccc(C(=O)NCc2ccsc2)cc1C#Cc1cn(C(C)C)c2ncnc(N)c12  activity vs control (enzyme activity, inhibitor; 1 µM): 2%
COc1cc2ncnc(Nc3ccc(Oc4ccccc4)c(C)c3C)c2cc1OC  inhibition (enzyme activity, inhibitor; 1 µM): 1%
Cn1cc(Cl)c2c(Oc3c(F)cc(Nc4cc(Cl)nc(N)n4)cc3F)ccnc21  remaining binding (cell-free assay, competition with immobilised ligand; 0.1 µM): 97%
COc1cc2nccc(Oc3ccc(NC(=O)c4c5n(n(-c6ccc(F)cc6)c4=O)CCCC5)cc3)c2cc1OC  inhibition (enzyme activity, inhibitor; 0.1 µM): 22%
Cn1c2c(c3ccc(Cl)c(Cl)c31)C(C#N)C(C)(C)NC2=O (centres unmarked)  ΔTm (thermal stability, DSF; 10 µM): -0.1 °C
O=C(Nc1cnc(Oc2ccc(F)cc2)nc1)N1CCc2ncccc2[C@@H]1c1ccc(F)cc1  remaining binding (cell-free assay, competition with immobilised ligand; 1 µM): 94%
Cn1c2c(c3ccc(Cl)c(Cl)c31)C(C#N)C1(CCNCC1)NC2=O (racemic)  ΔTm (thermal stability, DSF; 10 µM): -0.3 °C
CN(c1ccnc(CNc2nc(Nc3ccc4c(c3)CC(=O)N4)ncc2C(F)(F)F)n1)S(C)(=O)=O  remaining binding (cell-free assay, competition with immobilised ligand; 1 µM): 80%
Cn1c2c(Cl)c(Cl)ccc2c2cn[nH]c(=O)c21  ΔTm (thermal stability, DSF; 10 µM): 0.4 °C
C[S+]([O-])c1ccc(-c2nc(-c3ccncc3)c(-c3ccc(F)cc3)[nH]2)cc1 (centres unmarked)  remaining signal (cell-free assay; 0.5 µM): 94.4%
Cn1cncc1C1=CN(c2ncnc3[nH]cnc23)CCS1  inhibition (enzyme activity, inhibitor, radiometric; 2 µM): 40%
Cn1c2c(c3ccc(Cl)c(Cl)c31)C(C#N)C1(CCCC1)NC2=O (centres unmarked)  ΔTm (thermal stability, DSF; 10 µM): 0 °C
C#Cc1cccc(Nc2ncnc3cc(OCCOC)c(OCCOC)cc23)c1  remaining signal (cell-free assay; 0.5 µM): 100%
O=C(Nc1cccnn1)N1CCC(=Cc2cccc(Oc3ccc(C(F)(F)F)cn3)c2)CC1  remaining binding (cell-free assay, competition with immobilised ligand; 1 µM): 71%
CCN(CC)CCNC(=O)c1c(C)[nH]c(/C=C2\C(=O)Nc3ccc(F)cc32)c1C  inhibition (enzyme activity, inhibitor; 0.3 µM): -1%
Oc1ccc(-c2nc(-c3ccncc3)c(-c3ccc(F)cc3)[nH]2)cc1  remaining signal (cell-free assay; 0.5 µM): 93.9%
CN(C)C1CCN(CC#Cc2nn(C3CCCC3)c3nc(NCc4ccccc4)ncc23)C1 (centres unmarked)  inhibition (enzyme activity, inhibitor, FRET; 10 µM): 14%
O=C1NC(=O)c2cc(Nc3ccc(F)cc3)c(Nc3ccc(F)cc3)cc21  remaining signal (cell-free assay; 0.5 µM): 95.3%
c1ccc(N2CCN(Cc3nc4ccccc4[nH]3)CC2)nc1  remaining binding (cell-free assay, competition with immobilised ligand; 1 µM): 100%
